Experimental data as given in ChEMBL document CHEMBL4177768, “Synthesis and Biological Evaluation of Derivatives of Indoline as Highly Potent Antioxidant and Anti-inflammatory Agents” (J Med Chem, 2018).
Active and inactive are the calls of the source. The rule behind the calls is not given here.

What was measured:
RAW264.7 [1] = test: Cytoprotective activity against H2O2-induced oxidative stress in mouse RAW264.7 cells assessed as increase in cell viability at 1 pM incubated for 2 hrs prior to H2O2 addition measured after 24 hrs by MTT assay; format: functional, cell-based
Outline: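 RAW 264.7 macrophages cultured in DMEM with 10% FCS, seeded at 1 x 10^4 cells/mL. Pretreated 2 h with compound (1 pM to 100 nM) before H2O2 at 100 μM. Viability read by MTT (0.5 mg/mL final, 1 h, 37 °C, DMSO lysis, OD 570 nm) relative to vehicle. 2-3 experiments, at least 6 wells per concentration; mean ± SEM.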

RAW264.7 [2] = test: Cytoprotective activity against H2O2-induced oxidative stress in mouse RAW264.7 cells assessed as cell viability at 1 pM incubated for 2 hrs prior to H2O2 addition measured after 24 hrs by MTT assay (reference value: 68 to 72.8%); format: functional; conditions: read-out: Activity
RAW264.7 [3] = test: Antiinflammatory activity in mouse RAW264.7 cells assessed as reduction in LPS-induced TNF-alpha production at 1 pM to 100 nM incubated for 2 hrs prior to LPS challenge measured after 8 hrs by ELISA; format: functional, cell-based
Outline: (§1)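 RAW 264.7 macrophages were plated at 1×10^5 per well, grown overnight and washed with PBS. Compounds in water (final 1 pM-100 nM, medium with 2% FCS) were added 2 h at 37 °C before E. coli 0111:B4 LPS, 2.5 µg/mL. TNF-α was sampled at 8 h; IL-6 and nitrite (Griess) at 24 h. ELISA was used for cytokines. Values are % of the LPS + medium value in each experiment. Budesonide was the reference. 2-3 experiments, 6 wells per concentration.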

[4] = Cytotoxicity against mouse RAW264.7 cells assessed as cell viability at 10^-10 M after 24 hrs by MTT assay relative to control; format: cell-based; conditions: read-out: Activity
Outline: (§2)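 RAW 264.7 cells, seeded at 1×10^4 cells/mL and incubated 24 h, were exposed to compound from 1 pM to 100 nM. Viability was read by MTT (final 0.5 mg/mL, 1 h at 37 °C), with formazan dissolved in DMSO and OD at 570 nm. Results are compared with medium-only cells.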

[5] = Cytotoxicity against mouse RAW264.7 cells assessed as cell viability at 10^-11 M after 24 hrs by MTT assay relative to control; format: cell-based; conditions: read-out: Activity; outline: as §2
[6] = Cytotoxicity against mouse RAW264.7 cells assessed as cell viability at 10^-7 M after 24 hrs by MTT assay relative to control; format: cell-based; conditions: read-out: Activity; outline: as §2
[7] = Cytotoxicity against mouse RAW264.7 cells assessed as cell viability at 10^-12 M after 24 hrs by MTT assay relative to control; format: cell-based; conditions: read-out: Activity; outline: as §2
RAW264.7 [8] = test: Antiinflammatory activity in mouse RAW264.7 cells assessed as reduction in LPS-induced nitric oxide production at 1 pM to 100 nM incubated for 2 hrs prior to LPS challenge measured after 24 hrs by Griess assay; format: functional, cell-based; outline: as §1
RAW264.7 [9] = test: Antiinflammatory activity in mouse RAW264.7 cells assessed as reduction in LPS-induced nitric oxide production at 10 pM incubated for 2 hrs prior to LPS challenge measured after 24 hrs by Griess assay; format: functional; parameters: scale not given: the % may be the effect or the level left; outline: as §1
RAW264.7 [10] = test: Antiinflammatory activity in mouse RAW264.7 cells assessed as reduction in LPS-induced IL-6 production at 10 pM incubated for 2 hrs prior to LPS challenge measured after 24 hrs by ELISA; format: functional; parameters: scale not given: the % may be the effect or the level left; outline: as §1
[11] = Cytotoxicity against mouse RAW264.7 cells assessed as cell viability at 10^-9 M after 24 hrs by MTT assay relative to control; format: cell-based; conditions: read-out: Activity; outline: as §2
[12] = Cytotoxicity against mouse RAW264.7 cells assessed as cell viability at 10^-8 M after 24 hrs by MTT assay relative to control; format: cell-based; conditions: read-out: Activity; outline: as §2
RAW264.7 [13] = test: Antiinflammatory activity in mouse RAW264.7 cells assessed as reduction in LPS-induced TNF-alpha production at 10 pM incubated for 2 hrs prior to LPS challenge measured after 8 hrs by ELISA; format: functional; parameters: scale not given: the % may be the effect or the level left; outline: as §1
Mus musculus [14] = test: Antiinflammatory activity in Balb/C mouse assessed as reduction in LPS-induced IL6 production in spleen at 0.1 umol/kg, sc administered LPS 15 mins post compound treatment measured after 4 hrs by ELISA; format: functional, organism-based
Outline: (§3)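 Male Balb/C mice, 7-8 weeks old, given compound sc (0.1, 1 or 10 µmoles/kg) or saline. LPS 10 mg/kg was given ip 15 min later, and mice were killed 4 h after that. Spleens were homogenized in PBS with protease inhibitor and centrifuged at 14,000 g, 4 °C. Cytokines in plasma and tissue supernatants were measured by ELISA, with protein by BCA. Dexamethasone 5.6 µmoles/kg was the reference. n = 8-10 mice per treatment.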

Mus musculus [15] = test: Antiinflammatory activity in Balb/C mouse assessed as reduction in LPS-induced IL6 production in liver at 0.1 to 10 umol/kg, sc administered LPS 15 mins post compound treatment measured after 4 hrs by ELISA; format: functional, organism-based
Mus musculus [16] = test: Acute toxicity in Balb/C mouse assessed as change in body weight at 100 umol/kg, sc measured over 72 hrs; format: organism-based; conditions: in vivo
Outline: (§4)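 Male Balb/C mice, 24-28 g, groups of 3; single sc injection of compound at 100 μmoles/kg or saline (1 mL/100 g). Food and water intake, body weight and general activity monitored over 72 h against saline-injected animals.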

Mus musculus [17] = test: Antiinflammatory activity in Balb/C mouse assessed as reduction in LPS-induced TNF-alpha production in plasma at 0.1 umol/kg, sc administered LPS 15 mins post compound treatment measured after 4 hrs by ELISA; format: functional, organism-based; outline: as §3
Mus musculus [18] = test: Antiinflammatory activity in Balb/C mouse assessed as reduction in LPS-induced TNF-alpha production in spleen at 0.1 umol/kg, sc administered LPS 15 mins post compound treatment measured after 4 hrs by ELISA; format: functional, organism-based; outline: as §3
Mus musculus [19] = test: Acute toxicity in Balb/C mouse assessed as change in activity at 100 umol/kg, sc measured over 72 hrs; format: organism-based; conditions: in vivo; outline: as §4
Mus musculus [20] = test: Acute toxicity in Balb/C mouse assessed as change in water intake at 100 umol/kg, sc measured over 72 hrs; format: organism-based; conditions: in vivo; outline: as §4
RAW264.7 [21] = test: Cytoprotective activity against H2O2-induced oxidative stress in mouse RAW264.7 cells assessed as decrease in LDH release at 1 pM incubated for 2 hrs prior to H2O2 addition by colorimetric assay relative to control; format: functional; parameters: scale not given: the % may be the effect or the level left
Outline: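 RAW 264.7 cells were seeded and pretreated with compound before H2O2 100 µM, in serum-free medium. Collected medium was centrifuged and incubated with reaction mix 30 min at room temperature. LDH was measured as NADH formation by colorimetric read at 490 nm. n = 8-10 replicates per concentration.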

RAW264.7 [22] = test: Antiinflammatory activity in mouse RAW264.7 cells assessed as reduction in LPS-induced nitric oxide production at 100 pM incubated for 2 hrs prior to LPS challenge measured after 24 hrs by Griess assay; format: functional; parameters: scale not given: the % may be the effect or the level left; outline: as §1
Mus musculus [23] = test: Acute toxicity in Balb/C mouse assessed as change in food intake at 100 umol/kg, sc measured over 72 hrs; format: organism-based; conditions: in vivo; outline: as §4
Mus musculus [24] = test: Antiinflammatory activity in Balb/C mouse assessed as reduction in LPS-induced IL6 production in plasma at 0.1 umol/kg, sc administered LPS 15 mins post compound treatment measured after 4 hrs by ELISA; format: functional, organism-based; outline: as §3
RAW264.7 [25] = test: Cytoprotective activity against H2O2-induced oxidative stress in mouse RAW264.7 cells assessed as decrease in LDH release at 1 pM incubated for 2 hrs prior to H2O2 addition by colorimetric assay relative to control; parameters: scale not given: the % may be the effect or the level left
Mus musculus [26] = test: Antiinflammatory activity in Balb/C mouse assessed as reduction in LPS-induced IL6 production in brain at 0.1 umol/kg, sc administered LPS 15 mins post compound treatment measured after 4 hrs by ELISA; format: functional, organism-based
RAW264.7 [27] = test: Antiinflammatory activity in mouse RAW264.7 cells assessed as reduction in LPS-induced IL-6 production at 100 pM incubated for 2 hrs prior to LPS challenge measured after 24 hrs by ELISA; format: functional; parameters: scale not given: the % may be the effect or the level left; outline: as §1

O=c1c(O)c(-c2ccc(O)c(O)c2)oc2cc(O)cc(O)c12
Activity (RAW264.7 [1]): Active

COC(=O)CCN1CCc2cc(Cl)ccc21.Cc1ccc(S(C)(=O)=O)cc1
viability at 1 pM (RAW264.7 [2]): 89.7% | Activity (RAW264.7 [3]): Active | viability at 24 h, 0.0001 µM [4]: 104% | viability at 24 h, 1e-05 µM [5]: 106% | viability at 24 h, 0.1 µM [6]: 105% | viability at 24 h, 1e-06 µM [7]: 108% | Activity (RAW264.7 [8]): Active | Activity (RAW264.7 [9]): 50% | Activity (RAW264.7 [10]): 50% | viability at 24 h, 0.001 µM [11]: 104% | viability at 24 h, 0.01 µM [12]: 107% | Activity (RAW264.7 [13]): 50%

CC(C)NC(=O)CCN1CCc2ccccc21.Cl
Activity (Mus musculus [14]): Active | viability at 1 pM (RAW264.7 [2]): 93.7% | Activity (Mus musculus [15]): inactive | Activity (Mus musculus [16]): Non-Toxic | Activity (Mus musculus [17]): Active | Activity (Mus musculus [18]): Active | Activity (Mus musculus [19]): Non-Toxic | Activity (Mus musculus [20]): Non-Toxic | Activity (RAW264.7 [21]): 16% | Activity (RAW264.7 [9]): 50% | Activity (RAW264.7 [22]): 50% | Activity (Mus musculus [23]): Non-Toxic | Activity (RAW264.7 [10]): 50% | Activity (Mus musculus [24]): Active | Activity (RAW264.7 [25]): 16% | Activity (Mus musculus [26]): Active | Activity (RAW264.7 [27]): 50% | Activity (RAW264.7 [13]): 50%
